Data taken from ChEMBL document CHEMBL1136007, “Synthesis, antifungal activity, and molecular modeling studies of new inverted oxime ethers of oxiconazole” (2002).
Converted amounts (≈) assume the structure as drawn.

Legend:
Aspergillus fumigatus [1] = assay: microbe, parasite or virus in culture; format: functional
Candida albicans [2] = assay: microbe, parasite or virus in culture; format: functional
Trichophyton rubrum [3] = assay: (§1) In vitro antifungal activity against Trichophyton rubrum CM1447; format: functional
Aspergillus flavus [4] = assay: (§2) In vitro antifungal activity against Aspergillus flavus CM74; format: functional
In short: (§3)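 Broth microdilution in RPMI-2% glucose following NCCLS M38-P. Conidia came from Sabouraud dextrose agar slants grown at 27 °C. They were harvested in saline with 0.1% Tween 80, gauze-filtered, counted by hemocytometer and stored at -70 °C. The final inoculum was ~10^4 conidia/mL, with 2-fold drug dilutions from 0.25 to 128 µg/mL. Plates were incubated at 35 °C and read by mirror once control growth was visible. MIC = lowest concentration with no visible growth.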

Aspergillus fumigatus [5] = assay: In vitro antifungal activity against Aspergillus fumigatus 48238E; format: functional
In short: as §3

Candida parapsilosis [6] = assay: In vitro antifungal activity against Candida parapsilosis 2372E; format: functional; conditions: Lodderomyces parapsilosis
In short: (§4)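 Yeast broth microdilution per NCCLS M27-A, with 2-fold drug dilutions from 0.001 to 128 µg/mL. The inoculum was adjusted spectrophotometrically, giving a final ~10^4 cells/mL. Plates were incubated for 24 h at 35 °C, static and humid, then shaken and read visually and at 450 nm. MIC = lowest concentration preventing discernible growth (~90% reduction vs drug-free wells).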

Nakaseomyces glabratus [7] = assay: In vitro antifungal activity against Candida glabrata 2375E; format: functional
Trichophyton rubrum [8] = assay: as §1; format: functional; remark: listed apart in the source
In short: as §3

Candida albicans [9] = assay: In vitro antifungal activity against Candida albicans 4711E; format: functional
In short: as §4

Nakaseomyces glabratus [10] = assay: microbe, parasite or virus in culture; format: functional
Trichophyton benhamiae [11] = assay: (§5) In vitro antifungal activity against Trichophyton mentagrophytes CM84; format: functional, Arthroderma benhamiae
Trichophyton benhamiae [12] = assay: as §5; format: functional, Arthroderma benhamiae; remark: listed apart in the source
In short: as §3

Aspergillus flavus [13] = assay: as §2; format: functional; remark: listed apart in the source
Candida parapsilosis [14] = assay: microbe, parasite or virus in culture; format: functional; conditions: Lodderomyces parapsilosis

| SMILES | MIC (Aspergillus fumigatus [1]) | MIC (Candida albicans [2]) | MIC (Trichophyton rubrum [3]) | MFC (Aspergillus flavus [4]) | MFC (Aspergillus fumigatus [5]) | MFC (Candida parapsilosis [6]) | MFC (Nakaseomyces glabratus [7]) | MFC (Trichophyton rubrum [8]) | MFC (Candida albicans [9]) | MIC (Nakaseomyces glabratus [10]) | MIC (Trichophyton benhamiae [11]) | MFC (Trichophyton benhamiae [12]) | MIC (Aspergillus flavus [13]) | MIC (Candida parapsilosis [14]) |
| --- | --- | --- | --- | --- | --- | --- | --- | --- | --- | --- | --- | --- | --- | --- |
| CCC/C(=N\OC(Cn1ccnc1)c1ccc(Cl)cc1Cl)c1ccc(Cl)cc1Cl (stereo not given) | > 128 µg/mL | > 128 µg/mL |  |  |  |  |  |  |  |  |  |  |  |  |
| Fc1ccc(C(Cn2ccnc2)O/N=C/c2ccc(OCCN3CCOCC3)cc2)c(F)c1 (stereo not given) | 64 µg/mL (≈ 140 µM) | 64 µg/mL (≈ 140 µM) | 8 µg/mL (≈ 17.5 µM) | 64 µg/mL (≈ 140 µM) | 64 µg/mL (≈ 140 µM) | 4 µg/mL (≈ 8.76 µM) | 8 µg/mL (≈ 17.5 µM) | 16 µg/mL (≈ 35 µM) | 64 µg/mL (≈ 140 µM) | 2 µg/mL (≈ 4.38 µM) | > 128 µg/mL | > 128 µg/mL | 64 µg/mL (≈ 140 µM) | 0.25 µg/mL (≈ 0.548 µM) |
| Clc1ccc(C(Cn2ccnc2)O/N=C/c2ccc(OCCN3CCOCC3)cc2)c(Cl)c1 (stereo not given) | 2 µg/mL (≈ 4.09 µM) | 2 µg/mL (≈ 4.09 µM) | 2 µg/mL (≈ 4.09 µM) | 8 µg/mL (≈ 16.3 µM) | 2 µg/mL (≈ 4.09 µM) | 16 µg/mL (≈ 32.7 µM) | 8 µg/mL (≈ 16.3 µM) | 16 µg/mL (≈ 32.7 µM) | 8 µg/mL (≈ 16.3 µM) | 1 µg/mL (≈ 2.04 µM) | 4 µg/mL (≈ 8.17 µM) | 8 µg/mL (≈ 16.3 µM) | 8 µg/mL (≈ 16.3 µM) | 0.25 µg/mL (≈ 0.511 µM) |
| C/C(=N\OC(Cn1ccnc1)c1ccc(F)cc1F)c1ccc(F)cc1F (stereo not given) | 8 µg/mL (≈ 21.2 µM) | 32 µg/mL (≈ 84.8 µM) | 8 µg/mL (≈ 21.2 µM) | 16 µg/mL (≈ 42.4 µM) | 16 µg/mL (≈ 42.4 µM) | 32 µg/mL (≈ 84.8 µM) | 2 µg/mL (≈ 5.3 µM) | 16 µg/mL (≈ 42.4 µM) | 32 µg/mL (≈ 84.8 µM) | 0.03 µg/mL (≈ 0.0795 µM) | 1 µg/mL (≈ 2.65 µM) | 4 µg/mL (≈ 10.6 µM) | 16 µg/mL (≈ 42.4 µM) | 2 µg/mL (≈ 5.3 µM) |
| C/C(=N\OC(Cn1ccnc1)c1ccc(Cl)cc1Cl)c1ccc(Cl)cc1Cl (stereo not given) | 8 µg/mL (≈ 18.1 µM) | 4 µg/mL (≈ 9.03 µM) | 8 µg/mL (≈ 18.1 µM) | 32 µg/mL (≈ 72.2 µM) | 8 µg/mL (≈ 18.1 µM) | 16 µg/mL (≈ 36.1 µM) | 2 µg/mL (≈ 4.51 µM) | 8 µg/mL (≈ 18.1 µM) | 8 µg/mL (≈ 18.1 µM) | 0.5 µg/mL (≈ 1.13 µM) | 8 µg/mL (≈ 18.1 µM) | 8 µg/mL (≈ 18.1 µM) | 32 µg/mL (≈ 72.2 µM) | 1 µg/mL (≈ 2.26 µM) |
| CC/C(=N\OC(Cn1ccnc1)c1ccc(Cl)cc1Cl)c1ccc(Cl)cc1Cl (stereo not given) | > 128 µg/mL | 16 µg/mL (≈ 35 µM) |  |  |  |  |  |  |  |  |  |  |  |  |
| C/C(=N\OC(Cn1ccnc1)c1ccc(F)cc1F)c1ccc(OCCN2CCOCC2)cc1 (stereo not given) | 16 µg/mL (≈ 34 µM) | 8 µg/mL (≈ 17 µM) | 4 µg/mL (≈ 8.5 µM) | 32 µg/mL (≈ 68 µM) | 16 µg/mL (≈ 34 µM) | 2 µg/mL (≈ 4.25 µM) | 4 µg/mL (≈ 8.5 µM) | 4 µg/mL (≈ 8.5 µM) | 32 µg/mL (≈ 68 µM) | 0.25 µg/mL (≈ 0.531 µM) | 2 µg/mL (≈ 4.25 µM) | 4 µg/mL (≈ 8.5 µM) | 16 µg/mL (≈ 34 µM) | 0.03 µg/mL (≈ 0.0638 µM) |
| C/C(=N\OC(Cn1ccnc1)c1ccc(Cl)cc1Cl)c1ccc(OCCN2CCOCC2)cc1 (stereo not given) | 32 µg/mL (≈ 63.6 µM) | 1 µg/mL (≈ 1.99 µM) | 2 µg/mL (≈ 3.97 µM) | 32 µg/mL (≈ 63.6 µM) | 32 µg/mL (≈ 63.6 µM) | 8 µg/mL (≈ 15.9 µM) | 8 µg/mL (≈ 15.9 µM) | 16 µg/mL (≈ 31.8 µM) | 8 µg/mL (≈ 15.9 µM) | 0.06 µg/mL (≈ 0.119 µM) | 4 µg/mL (≈ 7.95 µM) | 8 µg/mL (≈ 15.9 µM) | 32 µg/mL (≈ 63.6 µM) | 0.004 µg/mL (≈ 0.00795 µM) |
| Clc1ccc(/C(Cn2ccnc2)=N/OC(Cn2ccnc2)c2ccc(Cl)cc2Cl)c(Cl)c1 (stereo not given) | 128 µg/mL (≈ 251 µM) | 32 µg/mL (≈ 62.8 µM) |  |  |  |  |  |  |  |  |  |  |  |  |
| C/C(=N\OC(Cn1ccnc1)c1ccc(F)cc1F)c1cc(F)ccc1F (stereo not given) | 4 µg/mL (≈ 10.6 µM) | 8 µg/mL (≈ 21.2 µM) | 1 µg/mL (≈ 2.65 µM) | 8 µg/mL (≈ 21.2 µM) | 4 µg/mL (≈ 10.6 µM) | 64 µg/mL (≈ 170 µM) | 1 µg/mL (≈ 2.65 µM) | 16 µg/mL (≈ 42.4 µM) | 32 µg/mL (≈ 84.8 µM) | 0.03 µg/mL (≈ 0.0795 µM) | 0.25 µg/mL (≈ 0.663 µM) | 2 µg/mL (≈ 5.3 µM) | 8 µg/mL (≈ 21.2 µM) | 2 µg/mL (≈ 5.3 µM) |
| Fc1ccc(/C(Cn2ccnc2)=N/OC(Cn2ccnc2)c2ccc(F)cc2F)c(F)c1 (stereo not given) | > 128 µg/mL | 2 µg/mL (≈ 4.51 µM) | 64 µg/mL (≈ 144 µM) | > 128 µg/mL | > 128 µg/mL | 128 µg/mL (≈ 289 µM) | 16 µg/mL (≈ 36.1 µM) | 64 µg/mL (≈ 144 µM) | > 128 µg/mL | 4 µg/mL (≈ 9.02 µM) | 64 µg/mL (≈ 144 µM) | > 128 µg/mL | > 128 µg/mL | 8 µg/mL (≈ 18 µM) |
| C/C(=N\OC(Cn1ccnc1)c1ccc(F)cc1F)c1c(F)cccc1F (stereo not given) | 16 µg/mL (≈ 42.4 µM) | 32 µg/mL (≈ 84.8 µM) | 4 µg/mL (≈ 10.6 µM) | 64 µg/mL (≈ 170 µM) | 32 µg/mL (≈ 84.8 µM) | 16 µg/mL (≈ 42.4 µM) | 1 µg/mL (≈ 2.65 µM) | 8 µg/mL (≈ 21.2 µM) | 32 µg/mL (≈ 84.8 µM) | 0.03 µg/mL (≈ 0.0795 µM) | 2 µg/mL (≈ 5.3 µM) | 2 µg/mL (≈ 5.3 µM) | 32 µg/mL (≈ 84.8 µM) | 0.25 µg/mL (≈ 0.663 µM) |
| C/C(=N\OC(Cn1ccnc1)c1ccc(F)cc1F)c1ccc(F)cc1 (stereo not given) | 16 µg/mL (≈ 44.5 µM) | 64 µg/mL (≈ 178 µM) |  |  |  |  |  |  |  |  |  |  |  |  |
| Cl.Fc1ccc(C(Cn2ccnc2)O/N=C/c2c(F)cccc2F)c(F)c1 (stereo not given) | 32 µg/mL | 32 µg/mL |  |  |  |  |  |  |  |  |  |  |  |  |
| Cl.Fc1ccc(/C=N/OC(Cn2ccnc2)c2ccc(F)cc2F)c(F)c1 (stereo not given) | 16 µg/mL | 16 µg/mL |  |  |  |  |  |  |  |  |  |  |  |  |
| C/C(=N\OC(Cn1ccnc1)c1ccc(F)cc1F)c1ccccc1F.Cl (stereo not given) | 16 µg/mL | 32 µg/mL |  |  |  |  |  |  |  |  |  |  |  |  |
| Cl.Clc1ccc(/C=N/OC(Cn2ccnc2)c2ccc(Cl)cc2Cl)c(Cl)c1 (stereo not given) | 64 µg/mL | > 128 µg/mL |  |  |  |  |  |  |  |  |  |  |  |  |
| OC(Cn1cncn1)(Cn1cncn1)c1ccc(F)cc1F [FLUCONAZOLE] | > 128 µg/mL | 0.12 µg/mL (≈ 0.392 µM) | 0.5 µg/mL (≈ 1.63 µM) | > 128 µg/mL | > 128 µg/mL | > 128 µg/mL | > 128 µg/mL | > 128 µg/mL | > 128 µg/mL | 2 µg/mL (≈ 6.53 µM) | 0.5 µg/mL (≈ 1.63 µM) | > 128 µg/mL | > 128 µg/mL | 0.5 µg/mL (≈ 1.63 µM) |
| Clc1ccc(CO/N=C(\Cn2ccnc2)c2ccc(Cl)cc2Cl)c(Cl)c1 [OXICONAZOLE] | 2 µg/mL (≈ 4.66 µM) | 0.03 µg/mL (≈ 0.0699 µM) | 2 µg/mL (≈ 4.66 µM) | 2 µg/mL (≈ 4.66 µM) | 2 µg/mL (≈ 4.66 µM) | 4 µg/mL (≈ 9.32 µM) | 0.25 µg/mL (≈ 0.583 µM) | 2 µg/mL (≈ 4.66 µM) | 64 µg/mL (≈ 149 µM) | 0.01 µg/mL (≈ 0.0233 µM) | 2 µg/mL (≈ 4.66 µM) | 4 µg/mL (≈ 9.32 µM) | 2 µg/mL (≈ 4.66 µM) | 0.008 µg/mL (≈ 0.0186 µM) |
